# Experimental data from ChEMBL document CHEMBL1944507, “Structure-activity relationships for amide-, carbamate-, and urea-linked analogues of the tuberculosis drug (6S)-2-nitro-6-{[4-(trifluoromethoxy)benzyl]oxy}-6,7-dihydro-5H-imidazo[2,1-b][1,3]oxazine (PA-824)” (J Med Chem, 2012).
# Test system: not listed separately
# Experiment: Kinetic solubility of the compound in water at pH 7 by HPLC analysis
# Format: physicochemical
# Conditions: read-out: Kinetic_solubility
row,SMILES,solubility kinetic [µg/mL]
1,O=C(Nc1ccc(-c2ccc(OC(F)(F)F)cc2)cc1)N[C@@H]1COc2nc([N+](=O)[O-])cn2C1,0.17
2,O=C(NCc1ccc(-c2ccc(OC(F)(F)F)cc2)cc1)O[C@@H]1COc2nc([N+](=O)[O-])cn2C1,0.34
3,CN(C(=O)N(C)[C@@H]1COc2nc([N+](=O)[O-])cn2C1)c1ccc(OC(F)(F)F)cc1,38
4,O=C(CN[C@@H]1COc2nc([N+](=O)[O-])cn2C1)c1ccc(OC(F)(F)F)cc1,21
5,O=C(O[C@@H]1COc2nc([N+](=O)[O-])cn2C1)N1CC[C@H](Oc2ccc(OC(F)(F)F)cc2)C1,21
6,CN(C(=O)O[C@@H]1COc2nc([N+](=O)[O-])cn2C1)c1ccc(OC(F)(F)F)cc1,18
7,O=C(Nc1cccc(-c2ccc(OC(F)(F)F)cc2)c1)O[C@@H]1COc2nc([N+](=O)[O-])cn2C1,0.07
8,O=[N+]([O-])c1cn2c(n1)OC[C@@H](NC(=S)Nc1ccc(OC(F)(F)F)cc1)C2,12
9,O=C(N[C@@H]1COc2nc([N+](=O)[O-])cn2C1)OCc1ccc(-c2ccc(OC(F)(F)F)cc2)cc1,0.67
10,O=C(NCc1ccc(OC(F)(F)F)cc1)N[C@@H]1COc2nc([N+](=O)[O-])cn2C1,32
11,O=[N+]([O-])c1cn2c(n1)OC[C@@H](NCc1ccc(OC(F)(F)F)cc1)C2,131
12,O=C(NCc1ccc(OC(F)(F)F)cc1)O[C@@H]1COc2nc([N+](=O)[O-])cn2C1,10

# Test system: not listed separately
# Experiment: Plasma protein binding in human at 10 uM
# Format: ADME, cell-free
# Conditions: read-out: PPB (converted)
# Outline: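 Human plasma protein binding measured by equilibrium dialysis, with overnight incubation of compound at 10 μM containing 1% DMSO.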
row,SMILES,fraction unbound at 10 µM
1,O=[N+]([O-])c1cn2c(n1)OC[C@@H](OCc1ccc(OC(F)(F)F)cc1)C2 [PRETOMANID],0.06

# Test system: Mycobacterium tuberculosis
# Experiment: Antimicrobial activity against Mycobacterium tuberculosis infected in BALB/c mouse assessed as fold reduction in lung CFU at 100 mg/kg, po administered 70 days after post infection qd for 5 days per week for 3 weeks
# Format: functional
# Conditions: not given
# Outline: (§1)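 Chronic infection model in M. tb-infected BALB/c mice: oral dosing at 100 mg/kg daily, 5 days/week for 3 weeks, beginning about 70 days postinfection. Result expressed as fold lung CFU reduction relative to the reference drug.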
row,SMILES,fold change (FC)
1,C[C@]1(COc2ccc(N3CCC(Oc4ccc(OC(F)(F)F)cc4)CC3)cc2)Cn2cc([N+](=O)[O-])nc2O1,3
2,O=[N+]([O-])c1cn2c(n1)OC[C@@H](OCc1ccc(OC(F)(F)F)cc1)C2 [PRETOMANID],2

# Test system: not listed separately
# Experiment: Ratio AUC (0 to infinity) in CD-1 mouse lung to AUC (0 to infinity) in CD-1 mouse plasma at 40 mg/kg, po
# Format: ADME, organism-based
# Set-up: dose 40 mg/kg, route oral
# Conditions: read-out: Ratio AUC
# Outline: (§2)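 CD-1 mice given a single oral dose of 40 mg/kg, suspended in 0.5% carboxymethylcellulose/0.08% Tween 80 in water. Plasma and lung samples quantified by LC-MS/MS. AUC extrapolated to infinity. Lung/plasma ratio is lung AUC divided by plasma AUC.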
row,SMILES,Kp
1,O=C(Nc1ccc(-c2ccc(OC(F)(F)F)cc2)cc1)O[C@@H]1COc2nc([N+](=O)[O-])cn2C1,> 3
2,O=C(Nc1ccc(-c2ccc(OC(F)(F)F)cc2)cc1)N[C@@H]1COc2nc([N+](=O)[O-])cn2C1,> 9

# Test system: not listed separately
# Experiment: AUC (0 to infinity) in CD-1 mouse lung at 40 mg/kg, po
# Format: ADME, organism-based
# Set-up: dose 40 mg/kg, route oral, time infinity
# Conditions: not given
# Outline: as §2
row,SMILES,AUC(0-inf) [ng·h/mL]
1,O=C(Nc1ccc(-c2ccc(OC(F)(F)F)cc2)cc1)O[C@@H]1COc2nc([N+](=O)[O-])cn2C1,> 136000
2,O=C(Nc1ccc(-c2ccc(OC(F)(F)F)cc2)cc1)N[C@@H]1COc2nc([N+](=O)[O-])cn2C1,> 60000

# Test system: not listed separately
# Experiment: Cmax in CD-1 mouse lung at 40 mg/kg, po
# Format: ADME, organism-based
# Set-up: dose 40 mg/kg, route oral
# Conditions: not given
# Outline: as §2
row,SMILES,Cmax [ng/mL]
1,O=C(Nc1ccc(-c2ccc(OC(F)(F)F)cc2)cc1)O[C@@H]1COc2nc([N+](=O)[O-])cn2C1,6900
2,O=C(Nc1ccc(-c2ccc(OC(F)(F)F)cc2)cc1)N[C@@H]1COc2nc([N+](=O)[O-])cn2C1,4700

# Test system: not listed separately
# Experiment: Metabolic stability of the compound in CD-1 mouse liver microsomes assessed as compound remaining after 1 hr
# Format: ADME, Microsome
# Conditions: read-out: Stability
# Outline: (§3)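 Pooled human or CD-1 mouse liver microsomes incubated with compound for 1 h. Percentage of compound remaining calculated from analyte/internal standard peak area ratios.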
row,SMILES,remaining at 1 h [%]
1,O=C(Nc1ccc(-c2ccc(OC(F)(F)F)cc2)cc1)O[C@@H]1COc2nc([N+](=O)[O-])cn2C1,98
2,O=C(Nc1ccc(-c2ccc(OC(F)(F)F)cc2)cc1)N[C@@H]1COc2nc([N+](=O)[O-])cn2C1,90
3,CN(C(=O)O[C@@H]1COc2nc([N+](=O)[O-])cn2C1)c1ccc(OC(F)(F)F)cc1,1
4,O=C(Nc1cccc(-c2ccc(OC(F)(F)F)cc2)c1)O[C@@H]1COc2nc([N+](=O)[O-])cn2C1,93

# Test system: Mycobacterium tuberculosis
# Experiment: Antimicrobial activity against Mycobacterium tuberculosis infected in BALB/c mouse assessed as fold reduction in lung CFU at 100 mg/kg, po administered 11 days after post infection qd for 5 days per week for 3 weeks relative to PA-824
# Format: functional
# Conditions: not given
# Outline: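 Groups of 7 M. tb-infected BALB/c mice dosed orally at 100 mg/kg daily, 5 days/week for 3 weeks, starting on day 11 postinfection. Readout is the average lung CFU reduction in treated mice divided by the average CFU reduction in mice given the reference nitroimidazooxazine.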
row,SMILES,fold change (FC)
1,O=C(Nc1ccc(-c2ccc(OC(F)(F)F)cc2)cc1)O[C@@H]1COc2nc([N+](=O)[O-])cn2C1,5
2,O=C(Nc1ccc(-c2ccc(OC(F)(F)F)cc2)cc1)N[C@@H]1COc2nc([N+](=O)[O-])cn2C1,1
3,CN(C(=O)O[C@@H]1COc2nc([N+](=O)[O-])cn2C1)c1ccc(OC(F)(F)F)cc1,5.3
4,O=C(Nc1cccc(-c2ccc(OC(F)(F)F)cc2)c1)O[C@@H]1COc2nc([N+](=O)[O-])cn2C1,3.4

# Test system: not listed separately
# Experiment: Cmax in CD-1 mouse plasma at 40 mg/kg, po
# Format: ADME, organism-based
# Set-up: dose 40 mg/kg, route oral
# Conditions: not given
# Outline: as §2
row,SMILES,Cmax [ng/mL]
1,O=C(Nc1ccc(-c2ccc(OC(F)(F)F)cc2)cc1)O[C@@H]1COc2nc([N+](=O)[O-])cn2C1,520
2,O=C(Nc1ccc(-c2ccc(OC(F)(F)F)cc2)cc1)N[C@@H]1COc2nc([N+](=O)[O-])cn2C1,480

# Test system: not listed separately
# Experiment: Thermodynamic solubility of the compound at pH 7.4
# Format: physicochemical
# Conditions: buffer, read-out: Therm_solubility
row,SMILES,solubility thermodynamic [µM]
1,O=[N+]([O-])c1cn2c(n1)OC[C@@H](OCc1ccc(OC(F)(F)F)cc1)C2 [PRETOMANID],30

# Test system: Salmonella typhimurium
# Experiment: Induction of mutagenesis in Salmonella Typhimurium TA98 in presence of rat liver S9 fraction by Ames test
# Format: toxicity, organism-based
# Conditions: salmonella enterica subsp. enterica serovar typhimurium
# Outline: (§4)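 MicroAmes reverse mutation screen in Salmonella TA98 and TA100, preincubated with and without rat liver S9, at 0.25-250 μg/well.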
row,SMILES,Activity
1,O=[N+]([O-])c1cn2c(n1)OC[C@@H](OCc1ccc(OC(F)(F)F)cc1)C2 [PRETOMANID],Non-toxic

# Test system: not listed separately
# Experiment: AUC (0 to infinity) in CD-1 mouse plasma at 40 mg/kg, po
# Format: ADME, organism-based
# Set-up: dose 40 mg/kg, route oral, time infinity
# Conditions: not given
# Outline: as §2
row,SMILES,AUC(0-inf) [ng·h/mL]
1,O=C(Nc1ccc(-c2ccc(OC(F)(F)F)cc2)cc1)O[C@@H]1COc2nc([N+](=O)[O-])cn2C1,44900
2,O=C(Nc1ccc(-c2ccc(OC(F)(F)F)cc2)cc1)N[C@@H]1COc2nc([N+](=O)[O-])cn2C1,6610

# Test system: Salmonella typhimurium
# Experiment: Induction of mutagenesis in Salmonella Typhimurium TA100 in presence of rat liver S9 fraction by Ames test
# Format: toxicity, organism-based
# Conditions: salmonella enterica subsp. enterica serovar typhimurium
# Outline: as §4
row,SMILES,Activity
1,O=[N+]([O-])c1cn2c(n1)OC[C@@H](OCc1ccc(OC(F)(F)F)cc1)C2 [PRETOMANID],Non-toxic

# Test system: not listed separately
# Experiment: Octanol-water partition coefficient, log P of the compound by shake-flask method
# Format: physicochemical
# Conditions: not given
# Outline: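 Octanol-water partition coefficient measured by the shake-flask method.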
row,SMILES,logP
1,O=[N+]([O-])c1cn2c(n1)OC[C@@H](OCc1ccc(OC(F)(F)F)cc1)C2 [PRETOMANID],2.52

# Test system: Mycobacterium tuberculosis
# Experiment: Antimicrobial activity against Mycobacterium tuberculosis infected in chronic BALB/c mouse infection model assessed as fold reduction in lung CFU at 100 mg/kg, po dministered 50 days after post infection qd for 5 days per week for 3 weeks
# Format: functional
# Conditions: not given
row,SMILES,fold change (FC)
1,C[C@]1(COc2ccc(N3CCC(Oc4ccc(OC(F)(F)F)cc4)CC3)cc2)Cn2cc([N+](=O)[O-])nc2O1,3

# Test system: Salmonella typhimurium
# Experiment: Induction of mutagenesis in Salmonella Typhimurium TA98 in absence of rat liver S9 fraction by Ames test
# Format: toxicity, organism-based
# Conditions: salmonella enterica subsp. enterica serovar typhimurium
# Outline: as §4
row,SMILES,Activity
1,O=[N+]([O-])c1cn2c(n1)OC[C@@H](OCc1ccc(OC(F)(F)F)cc1)C2 [PRETOMANID],Non-toxic

# Test system: not listed separately
# Experiment: Thermodynamic solubility of the compound at pH 1
# Format: physicochemical
# Conditions: buffer, read-out: Therm_solubility
row,SMILES,solubility thermodynamic [µM]
1,O=[N+]([O-])c1cn2c(n1)OC[C@@H](OCc1ccc(OC(F)(F)F)cc1)C2 [PRETOMANID],30

# Test system: not listed separately
# Experiment: Metabolic stability of the compound in human liver microsomes assessed as compound remaining after 1 hr
# Format: ADME, Microsome
# Conditions: read-out: Stability
# Outline: as §3
row,SMILES,remaining at 1 h [%]
1,O=C(Nc1ccc(-c2ccc(OC(F)(F)F)cc2)cc1)O[C@@H]1COc2nc([N+](=O)[O-])cn2C1,100
2,O=C(Nc1ccc(-c2ccc(OC(F)(F)F)cc2)cc1)N[C@@H]1COc2nc([N+](=O)[O-])cn2C1,91
3,CN(C(=O)O[C@@H]1COc2nc([N+](=O)[O-])cn2C1)c1ccc(OC(F)(F)F)cc1,37
4,O=C(Nc1cccc(-c2ccc(OC(F)(F)F)cc2)c1)O[C@@H]1COc2nc([N+](=O)[O-])cn2C1,88

# Test system: Salmonella typhimurium
# Experiment: Induction of mutagenesis in Salmonella Typhimurium TA100 in absence of rat liver S9 fraction by Ames test
# Format: toxicity, organism-based
# Conditions: salmonella enterica subsp. enterica serovar typhimurium
# Outline: as §4
row,SMILES,Activity
1,O=[N+]([O-])c1cn2c(n1)OC[C@@H](OCc1ccc(OC(F)(F)F)cc1)C2 [PRETOMANID],Non-toxic

# Test system: Mycobacterium tuberculosis
# Experiment: Antimicrobial activity against Mycobacterium tuberculosis infected in BALB/c mouse assessed as fold reduction in lung CFU at 100 mg/kg, po administered 70 days after post infection qd for 5 days per week for 3 weeks relative to OPC-67683
# Format: functional
# Conditions: not given
# Outline: as §1
row,SMILES,fold change (FC)
1,O=C(Nc1ccc(-c2ccc(OC(F)(F)F)cc2)cc1)O[C@@H]1COc2nc([N+](=O)[O-])cn2C1,0.35

# Test system: not listed separately
# Experiment: Half life in CD-1 mouse plasma at 40 mg/kg, po
# Format: ADME, organism-based
# Set-up: dose 40 mg/kg, route oral
# Conditions: not given
# Outline: as §2
row,SMILES,half-life [min]
1,O=C(Nc1ccc(-c2ccc(OC(F)(F)F)cc2)cc1)O[C@@H]1COc2nc([N+](=O)[O-])cn2C1,3740
2,O=C(Nc1ccc(-c2ccc(OC(F)(F)F)cc2)cc1)N[C@@H]1COc2nc([N+](=O)[O-])cn2C1,378
